Laboratory results published in article PMC5316514 (Clinical cancer research : an official journal of the …, 2016).
“And” between values parts separate entries of the source, which are not always exact repeats. Identical values can stand only once. “Also recorded” adds a separate entry of the source.

Tests used:
PDE4 = details: cited from earlier work
AKT = AKT phosphorylation; format: in vivo, human; details: 5 of 8 patients; roflumilast single agent, day 8 vs day 0, PBMC, western blot
PI3K = PI3K activity; format: in vivo, human
Safety / adverse events = format: in vivo, human
Summary of the method: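 Ten patients received 21-day cycles of oral roflumilast 500 mcg daily. Prednisone 60 mg/m2 PO daily was added on days 8–14 of cycle 1 (maximum 100 mg daily) and on days 1–7 of later cycles. Incidence, severity, relationship and type of adverse events during treatment and follow-up were graded by NCI CTCAE version 4.03.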

B cell lymphoma = details: murine model of B cell lymphoma; cited from earlier work
[1] = test system: relapsed/refractory B cell malignancies; experiment: Clinical response and days in trial, phase Ib trial; format: in vivo, human; details: roflumilast plus prednisone
Summary of the method: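 Cycles lasted 21 days, with oral roflumilast 500 mcg daily throughout. Prednisone 60 mg/m2 PO daily was given on days 8–14 in cycle 1 (maximum 100 mg daily) and on days 1–7 in later cycles. Response was scored by International Working Group revised criteria for each disease.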

[2] = roflumilast 500 mcg PO daily plus prednisone, 10 patients
[3] = individual patient (UPN, diagnosis in the row)
[4] = individual patient, PI3K/AKT non-suppressors
[5] = individual patient, PI3K/AKT suppressors

O=C(Nc1c(Cl)c[n+]([O-])cc1Cl)c1ccc(OC(F)F)c(OCC2CC2)c1 [roflumilast N-oxide]
IC50 for inhibition of PDE4 (PDE4): 0.8 ng/mL

O=C(Nc1c(Cl)cncc1Cl)c1ccc(OC(F)F)c(OCC2CC2)c1 [roflumilast]
samples with marked suppression of pAKT (T308) levels (AKT): 62.5%
PI3K suppression in non-PI3K/AKT suppressors (PI3K; n=4, no pAKT suppression, day 8 vs day 0, PBMC): < 25%
patients with significantly suppressed PI3K activity, number of evaluated (PI3K; roflumilast 500 mcg PO daily single agent, day 8 vs day 0, PBMC): 7 of the 9
patients evaluated with significantly suppressed PI3K activity (PI3K; roflumilast as single agent, 7 days, PBMC): 77%
transitory episode of suicidal ideation, patients (Safety / adverse events; UPN#10, end of first cycle, resolved upon cessation of study drug): One patient
transient ≥ grade 2 neutropenia, patients (Safety / adverse events; roflumilast 500 mcg PO daily plus prednisone, 3 of 10 patients): 30%
grade 4 events (Safety / adverse events; [2]): no grade 4 events
incidence of most common ≥Grade 2 treatment-related AEs (fatigue, anorexia, neutropenia), all causality (Safety / adverse events; [2]): ≥ 25%
tolerability of treatment (Safety / adverse events; [2]): generally well tolerated
survival (B cell lymphoma): improved
tumor burden (B cell lymphoma): significantly suppressed
IC50 for inhibition of PDE4 (PDE4): 0.3 ng/mL
partial response or stable disease, share of evaluable patients ([1]; 6 of nine evaluable patients): 66%
average days in trial, true PI3K/AKT suppressor profile ([1]; clinically evaluable patients): 156 days
average days in trial, without PI3K/AKT suppression ([1]; clinically evaluable patients): 91 days
days in trial, range, true PI3K/AKT suppressor profile ([1]; clinically evaluable patients): 49 to 315 days
days in trial, range, without PI3K/AKT suppression ([1]; clinically evaluable patients): 28 to 139 days
partial response or stable disease in PI3K/AKT suppressor group ([1]; four of five patients): 80%
Best response [1, 3]: Stable disease; also recorded: Withdrawn; also recorded: Progressed; also recorded: Partial response
days in trial (second figure of No of cycles/days in trial) [1, 3]: 4 / 105 days and 4 / 98 days and 1 / 29 days and 2 / 46 days and 8 / 190 days and 13 / 315 days and 2 / 49 days and 1 / 28 days and 5 / 139 days and 5 / 127 days
Best response [1, 4]: Stable disease; also recorded: Progressed
Days on trial [1, 4]: 139 days and 105 days and 29 days and 28 days
Best response [1, 5]: Stable disease; also recorded: Partial response; also recorded: Progressed
Days on trial [1, 5]: 190 days and 315 days and 49 days and 127 days and 98 days
patients with early progression (during first or second cycle) ([1]; of nine evaluable patients): 3 patients
days in trial until progression, death or withdrawn consent, range [1]: 28 to 315 days
median number of days in trial until progression, death or withdrawn consent [1]: 105 days
average days in trial, patients of Hispanic origin ([1]; p=0.08 vs non-Hispanic): 193 days
